Measured values: ChEMBL document CHEMBL2046278, “Development and evaluation of multifunctional agents for potential treatment of Alzheimer's disease: application to a pyrimidine-2,4-diamine template” (Bioorg Med Chem Lett, 2012)
Activity calls are given as the source filed them. No cut-off for these calls is given here. Peptide text beside a SMILES is read from it. * marks the point of attachment. Cbz = O=C(OCc1ccccc1)*

Tests used:
[1] = Inhibition of self-induced amyloid beta (1 to 40) aggregation at 100 uM after 24 hrs by thioflavin T-based fluorescence analysis
In short: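 Aβ1-40 peptide aggregating on its own, without hAChE, with test compound at 100 μM. Aggregation read by thioflavin T fluorescence and expressed as % inhibition. Reported as the mean of two separate experiments (n = 4), with deviation from the mean under 10% of the mean value.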

Acetylcholinesterase = Acetylcholinesterase (Homo sapiens, UniProt P22303); test: Inhibition of human AChE using acetylthiocholine iodide as substrate after 5 mins by DTNB method
Cholinesterase = Cholinesterase (Equus caballus, UniProt P81908); test: Inhibition of equine BuChE using butyrylthiocholine iodide as substrate after 5 mins by DTNB method
[2] = Selectivity ratio of IC50 for human AChE to IC50 for equine BuChE
Beta-secretase 1 [3] = molecular target: T1, Beta-secretase 1 (Homo sapiens, UniProt P56817); test: Inhibition of BACE1
[4] = Inhibition of amyloid beta (1 to 40) fibril formation at 10 uM coincubated with amyloid beta (1 to 40) peptide after 72 hrs by transmission electron microscopic analysis
Beta-secretase 1 [5] = molecular target: T1, Beta-secretase 1; test: Inhibition of BACE1 at 10 uM
[6] = Induction of disassembly of preformed amyloid beta (1 to 40) fibrils assessed as disaggregated fibrils at 10 uM after 3 days by transmission electron microscopic analysis
In short: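 Aβ1-40 fibrils were preformed over a three-day pre-fibrillization period. Compound was then incubated with the fibrils at 10 μM, and fibril morphology and disassembly were examined by transmission electron microscopy.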

[7] = Cytotoxicity against human SH-SY5Y cells assessed as cell viability at 40 uM after 24 hrs by MTT assay; type: cell-based; conditions: read-out: Activity

Chain of Cholinesterase (P81908 whole entry): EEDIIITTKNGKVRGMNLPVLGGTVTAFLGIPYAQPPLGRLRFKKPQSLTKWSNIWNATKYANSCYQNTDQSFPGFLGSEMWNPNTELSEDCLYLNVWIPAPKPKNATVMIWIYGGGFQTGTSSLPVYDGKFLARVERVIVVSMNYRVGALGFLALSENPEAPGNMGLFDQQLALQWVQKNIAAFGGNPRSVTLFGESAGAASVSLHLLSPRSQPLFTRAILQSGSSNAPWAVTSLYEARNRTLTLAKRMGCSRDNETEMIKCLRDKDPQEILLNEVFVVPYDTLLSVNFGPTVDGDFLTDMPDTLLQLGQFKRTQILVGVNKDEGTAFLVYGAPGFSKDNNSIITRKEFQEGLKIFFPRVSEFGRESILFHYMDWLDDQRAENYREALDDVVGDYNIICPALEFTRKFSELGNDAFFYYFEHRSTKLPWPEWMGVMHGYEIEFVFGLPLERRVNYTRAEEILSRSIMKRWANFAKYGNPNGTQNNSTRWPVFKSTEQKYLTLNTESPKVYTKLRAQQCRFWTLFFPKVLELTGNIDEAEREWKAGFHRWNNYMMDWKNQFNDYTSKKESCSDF
T1 sequence (P56817 whole entry): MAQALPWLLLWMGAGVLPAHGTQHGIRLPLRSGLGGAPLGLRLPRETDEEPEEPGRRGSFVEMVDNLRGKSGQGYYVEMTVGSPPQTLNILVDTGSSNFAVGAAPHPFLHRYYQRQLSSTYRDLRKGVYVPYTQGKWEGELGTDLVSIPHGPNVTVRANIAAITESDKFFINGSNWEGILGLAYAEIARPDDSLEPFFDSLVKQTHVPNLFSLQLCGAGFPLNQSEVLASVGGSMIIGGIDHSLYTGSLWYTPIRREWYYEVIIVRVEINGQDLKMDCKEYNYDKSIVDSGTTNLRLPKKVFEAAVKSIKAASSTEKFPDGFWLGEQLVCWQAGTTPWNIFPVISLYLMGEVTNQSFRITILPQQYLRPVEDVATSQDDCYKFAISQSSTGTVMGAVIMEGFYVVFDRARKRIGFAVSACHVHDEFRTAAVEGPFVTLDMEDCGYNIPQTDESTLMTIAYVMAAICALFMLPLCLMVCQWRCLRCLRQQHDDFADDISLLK
Chain of Acetylcholinesterase (P22303 whole entry): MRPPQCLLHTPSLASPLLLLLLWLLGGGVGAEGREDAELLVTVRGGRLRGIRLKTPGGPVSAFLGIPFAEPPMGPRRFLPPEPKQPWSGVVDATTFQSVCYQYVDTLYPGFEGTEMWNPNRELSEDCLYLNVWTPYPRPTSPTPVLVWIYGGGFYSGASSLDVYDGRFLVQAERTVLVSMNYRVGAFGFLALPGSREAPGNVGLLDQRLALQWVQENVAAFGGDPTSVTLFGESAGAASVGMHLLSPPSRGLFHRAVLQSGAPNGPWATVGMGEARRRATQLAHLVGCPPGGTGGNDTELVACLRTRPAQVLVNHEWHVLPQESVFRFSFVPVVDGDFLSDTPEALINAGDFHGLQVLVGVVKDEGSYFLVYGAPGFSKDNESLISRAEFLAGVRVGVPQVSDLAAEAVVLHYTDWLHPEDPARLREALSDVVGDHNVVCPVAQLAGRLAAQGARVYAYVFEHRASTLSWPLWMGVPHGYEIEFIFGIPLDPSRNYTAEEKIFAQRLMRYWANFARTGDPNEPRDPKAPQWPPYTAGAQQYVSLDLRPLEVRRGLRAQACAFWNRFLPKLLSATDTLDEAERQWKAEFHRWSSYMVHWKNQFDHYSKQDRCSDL

Structure (SMILES) | inhibition [1] | IC50 (Acetylcholinesterase) [µM] | IC50 (Cholinesterase) [µM] | Ratio IC50 [2] | IC50 (Beta-secretase 1 [3]) [µM] | inhibition [4] | inhibition (Beta-secretase 1 [5]) [%] | inhibition [6] | viability at 24 h, 40 µM [7] [%]
c1ccc(CN2CCC(Nc3nccc(NCc4ccc5c(c4)OCO5)n3)CC2)cc1 | 18.6% | 12.6 | 3.9 | 3.2 | 1.4 | – | – | – | –
COc1ccc2c3c1O[C@H]1C[C@@H](O)C=C[C@@]31CCN(C)C2 | 48% | – | – | – | – | Active | – | – | –
Brc1ccc(CNc2ccnc(NC3CCN(Cc4ccccc4)CC3)n2)cc1 | 48.4% | 9.9 | 4.1 | 2.4 | – | Active | 33 | Active | –
Cc1ccc(CNc2ccnc(NC3CCN(Cc4ccccc4)CC3)n2)cc1 | 21.9% | 12.9 | 2.5 | 5.2 | 11.1 | – | – | – | –
COc1ccc(CNc2ccnc(NC3CCN(Cc4ccccc4)CC3)n2)cc1 | 18.2% | 9.4 | 4.9 | 1.9 | 0.6 | – | – | – | –
COc1cc(CNc2ccnc(NC3CCN(Cc4ccccc4)CC3)n2)cc(OC)c1OC | inactive | 10.3 | 7.7 | 1.3 | 8.9 | – | – | – | –
Clc1ccc(CNc2ccnc(NC3CCN(Cc4ccccc4)CC3)n2)cc1 | 42.6% | 8.8 | 2.8 | 3.1 | 3.2 | Active | – | Active | –
COc1ccc(CNc2ccnc(NC3CCN(Cc4ccccc4)CC3)n2)cc1OC | 17.4% | 9.9 | 11.4 | 0.9 | – | – | 34 | – | 81
Fc1ccc(CNc2ccnc(NC3CCN(Cc4ccccc4)CC3)n2)cc1 | 29.8% | 7.7 | 2.2 | 3.5 | 0.7 | – | – | – | –
Clc1cccc(CNc2ccnc(NC3CCN(Cc4ccccc4)CC3)n2)c1 | 39.9% | 7.7 | 2.5 | 3.1 | 0.6 | – | – | – | –
Clc1ccccc1CNc1ccnc(NC2CCN(Cc3ccccc3)CC2)n1 | 42.2% | 7.7 | 2.4 | 3.2 | 1.7 | – | – | – | –
CC(C)C[C@@H](C=O)NC(=O)[C@H](CC(C)C)NC(=O)[C@@H](NC(=O)OCc1ccccc1)C(C)C (Cbz-Val-Leu-Leu-aldehyde) | – | – | – | – | 14 | – | – | – | –
